The source of these data is ChEMBL document CHEMBL3774372, “Design, physico-chemical properties and biological evaluation of some new N-[(phenoxy)alkyl]- and N-{2-[2-(phenoxy)ethoxy]ethyl}aminoalkanols as anticonvulsant agents” (Bioorg Med Chem, 2016).

Active and inactive are the calls of the source.

Data set [1] relates to Rattus norvegicus. In words: Anticonvulsant activity in rat assessed as protection against maximal electric shock-induced seizures at 30 mg/kg, po measured after 0.5 hrs. Format: functional, organism-based. In short, it runs like this: (§1)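 Rats dosed ip or orally as 0.5% methylcellulose suspension; maximal electroshock at listed time. Protection = abolition of hindlimb tonic extension; 4 rats per group, scored protected/tested.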

Data set [2] relates to Rattus norvegicus. The data set can be described thus: Anticonvulsant activity in rat assessed as protection against maximal electric shock-induced seizures at 30 mg/kg, po measured after 2 hrs. In kind it is functional, organism-based. In short, it runs like this: as §1
In data set [3] the test system is Rattus norvegicus. In words: Anticonvulsant activity in rat assessed as protection against maximal electric shock-induced seizures at 30 mg/kg, po measured after 4 hrs. In kind it is functional, organism-based. The method, boiled down:
as §1

Data set [4] concerns Rattus norvegicus. The data set can be described thus: Neurotoxicity in rat at 30 mg/kg, po after […] by rotarod test. In kind it is toxicity, organism-based. The note with it: in vivo. On the technique in general: Falling from the rotarod earlier than controls is read as motor impairment.
Data set [5] deals with Rattus norvegicus. In words: Neurotoxicity in rat at 30 mg/kg, po after 0.5 hrs by rotarod test. The note with it: in vivo. In kind it is toxicity, organism-based.
The subject of data set [6] is Rattus norvegicus. In words: Neurotoxicity in rat at 30 mg/kg, po after 1 hr by rotarod test. Format: toxicity, organism-based. The note with it: in vivo.
The test system of data set [7] is Rattus norvegicus. In words: Neurotoxicity in rat at 30 mg/kg, po after 2 hrs by rotarod test. In kind it is toxicity, organism-based. The note with it: in vivo.
In data set [8] the test system is Rattus norvegicus. In words: Neurotoxicity in rat at 30 mg/kg, po after 4 hrs by rotarod test. In kind it is toxicity, organism-based. The note with it: in vivo.
Data set [9] concerns Mus musculus. The data set can be described thus: Anticonvulsant activity in mouse assessed as protection against maximal electric shock-induced seizures at 30 mg/kg, ip measured after 0.5 hrs. In kind it is functional, organism-based. In short, it runs like this: (§2)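 Mice dosed ip with suspension in 0.5% methylcellulose; maximal electroshock applied at the listed time after dosing. Protection = abolition of hindlimb tonic extension component of seizure; reported as animals protected/animals tested.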

Data set [10] deals with Mus musculus. In words: Anticonvulsant activity in mouse assessed as protection against maximal electric shock-induced seizures at 30 mg/kg, ip measured after 4 hrs. In kind it is functional, organism-based. In short, it runs like this:
as §2

The test system of data set [11] is Mus musculus. In words: Anticonvulsant activity in mouse assessed as protection against maximal electric shock-induced seizures at 100 mg/kg, ip measured after 0.5 hrs. Format: functional, organism-based. The method, boiled down: as §2
The subject of data set [12] is Mus musculus. In words: Anticonvulsant activity in mouse assessed as protection against maximal electric shock-induced seizures at 100 mg/kg, ip measured after 4 hrs. Format: functional, organism-based. In short, it runs like this: as §2
The subject of data set [13] is Mus musculus. The data set can be described thus: Anticonvulsant activity in mouse assessed as protection against subcutaneous pentylenetetrazol-induced seizures at 30 mg/kg, ip measured after 0.5 hrs. In kind it is functional, organism-based. The method, boiled down:
(§3)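 Mice dosed ip as 0.5% methylcellulose suspension; pentylenetetrazole 85 mg/kg in 0.9% NaCl injected subcutaneously into posterior midline, animals watched at least 30 min. Protection = no threshold seizure (single clonic spasm episode lasting ≥5 s); scored protected/tested.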

The subject of data set [14] is Mus musculus. In words: Anticonvulsant activity in mouse assessed as protection against subcutaneous pentylenetetrazol-induced seizures at 100 mg/kg, ip measured after 0.5 hrs. In kind it is functional, organism-based. In short, it runs like this: as §3
For data set [15], the system named is Mus musculus. The data set can be described thus: Anticonvulsant activity in mouse assessed as protection against subcutaneous pentylenetetrazol-induced seizures at 30 mg/kg, ip measured after 4 hrs. Format: functional, organism-based. In short, it runs like this: as §3
Data set [16] concerns Mus musculus. In words: Anticonvulsant activity in mouse assessed as protection against subcutaneous pentylenetetrazol-induced seizures at 100 mg/kg, ip measured after 4 hrs. Format: functional, organism-based. The method, boiled down: as §3
Data set [17] deals with Mus musculus. In words: Neurotoxicity in mouse at 30 mg/kg, ip after 0.5 hrs by rotarod test. Format: toxicity, organism-based. The note with it: in vivo. In short, it runs like this: (§4)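 Mice were dosed ip with compound suspended in 0.5% methylcellulose. Rotarod: a 1 in. knurled rod turning at 6 rpm. Neurotoxicity was scored as failure to stay on the rod for at least 1 min in each of three trials. Results are given as the number of animals affected out of the number tested.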

The test system of data set [18] is Mus musculus. In words: Neurotoxicity in mouse at 30 mg/kg, ip after 4 hrs by rotarod test. In kind it is toxicity, organism-based. The note with it: in vivo. In short, it runs like this: as §4
Data set [19] deals with Mus musculus. The data set can be described thus: Neurotoxicity in mouse at 100 mg/kg, ip after 0.5 hrs by rotarod test. Format: toxicity, organism-based. The note with it: in vivo. The method, boiled down: as §4
Data set [20] has as its system Mus musculus. The data set can be described thus: Neurotoxicity in mouse at 100 mg/kg, ip after 4 hrs by rotarod test. Format: toxicity, organism-based. The note with it: in vivo. The method, boiled down: as §4
Data set [21] concerns Mus musculus. In words: Neurotoxicity in mouse at 300 mg/kg, ip after 0.5 hrs by rotarod test. In kind it is toxicity, organism-based. The note with it: in vivo. In short, it runs like this: as §4
The subject of data set [22] is Rattus norvegicus. In words: Anticonvulsant activity in rat assessed as protection against maximal electric shock-induced seizures at 30 mg/kg, po measured after […]. Format: functional, organism-based.
Data set [23] deals with Vibrio harveyi. In words: Mutagenicity in Vibrio harveyi BB7 assessed as number of colonies after 48 hrs (reference value: 13 to 14 no_unit). Format: ADME, organism-based. The note with it: in vivo. The method, boiled down:
(§5)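 Vibrio harveyi mutagenicity test: test compound was added to exponentially growing cultures (A600 = 0.1, 30 °C) and grown to OD600 0.3–0.4. Then 5 × 10^6 cells were plated on BOSS agar with neomycin (final 100 µg/mL) and incubated 48 h at 30 °C. Neomycin-resistant colonies were counted. Triplicate; controls were water, DMSO and NQNO 40 ng/mL.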

Data set [24] relates to Vibrio harveyi. In words: Mutagenicity in Vibrio harveyi BB7X assessed as number of colonies after 48 hrs (reference value: 15 to 16 no_unit). The note with it: in vivo. Format: ADME, organism-based. The method, boiled down:
as §5

Data set [25] deals with Vibrio harveyi. In words: Mutagenicity in Vibrio harveyi BB7M assessed as number of colonies after 48 hrs (reference value: 13 to 14 no_unit). Format: ADME, organism-based. The note with it: in vivo. In short, it runs like this: as §5
The test system of data set [26] is Vibrio harveyi. In words: Mutagenicity in Vibrio harveyi BB7XM assessed as number of colonies after 48 hrs (reference value: 14 no_unit). In kind it is ADME, organism-based. The note with it: in vivo. In short, it runs like this:
as §5

Data set [27] relates to Vibrio harveyi. In words: Antimutagenic activity against Vibrio harveyi BB7 assessed as inhibition of NQNO-induced mutagenicity after 48 hrs. In kind it is functional. The method, boiled down: (§6)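 V. harveyi cultures grown exponentially to A600 0.1 at 30 °C, exposed to test compound for 15 min, then to NQNO, and grown on to A600 0.3–0.4. 5 × 10⁶ cells plated on BOSS agar with neomycin (100, final). Neomycin-resistant colonies counted after 48 h at 30 °C. Result given as % inhibition of NQNO mutagenicity; three independent repeats.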

The test system of data set [28] is Vibrio harveyi. The data set can be described thus: Antimutagenic activity against Vibrio harveyi BB7X assessed as inhibition of NQNO-induced mutagenicity after 48 hrs. Format: functional. In short, it runs like this: as §6
Data set [29] has as its system Vibrio harveyi. The data set can be described thus: Antimutagenic activity against Vibrio harveyi BB7M assessed as inhibition of NQNO-induced mutagenicity after 48 hrs. Format: functional. The method, boiled down: as §6
The test system of data set [30] is Vibrio harveyi. In words: Antimutagenic activity against Vibrio harveyi BB7XM assessed as inhibition of NQNO-induced mutagenicity after 48 hrs. In kind it is functional. In short, it runs like this:
as §6

Data set [31] deals with Mus musculus. In words: Neurotoxicity in mouse at 300 mg/kg, ip after 4 hrs by rotarod test. The note with it: in vivo. In kind it is toxicity, organism-based. The method, boiled down: as §4
Data set [32] concerns Rattus norvegicus. The data set can be described thus: Anticonvulsant activity in rat assessed as protection against maximal electric shock-induced seizures at 30 mg/kg, po measured after 1 hr. Format: functional, organism-based. The method, boiled down: as §1

As for `Cc1cccc(C)c1OCCOCCN[C@@H]1CCCC[C@H]1O` (racemic), the outcome in the data set with Rattus norvegicus [1], in the data set on Rattus norvegicus [2], in the data set with Rattus norvegicus [3], with Mus musculus [9], in the data set on Mus musculus [10] and with Mus musculus [12] was inactive. For the same compound, the outcome in the data set with Mus musculus [13], in the data set with Mus musculus [14], in the data set with Mus musculus [15], in the data set with Mus musculus [16] and in the data set with Rattus norvegicus [22] was inactive. In addition, the Activity result with Rattus norvegicus [4], with Rattus norvegicus [5], in the data set on Rattus norvegicus [6], in the data set with Rattus norvegicus [7], with Rattus norvegicus [8] and in the data set on Mus musculus [17] was “Non-toxic” in each case. The Activity entry in the data set with Mus musculus [18] was “Non-toxic”; in the data set on Mus musculus [19] it was “Non-toxic”; in the data set on Mus musculus [20], “Non-toxic”; in the data set on Mus musculus [21], “Toxic”; with Vibrio harveyi [23] it was 29; in the data set on Vibrio harveyi [24], 25. Besides, the Activity in the data set with Vibrio harveyi [25] is on record as 26; with Vibrio harveyi [26], 22. In addition, the outcome with Mus musculus [11] was Active. Moreover, the “inhibition (INH)” value in the data set on Vibrio harveyi [27] was found to be 82%; with Vibrio harveyi [28], 52%; with Vibrio harveyi [29], 75%; in the data set on Vibrio harveyi [30], 33%.

For `Cc1cccc(C)c1OCCOCCNC(C)CO` (stereo unspecified), the result in the data set on Mus musculus [9], in the data set with Mus musculus [10], in the data set with Mus musculus [12], with Mus musculus [13], with Mus musculus [15] and in the data set on Mus musculus [16] was inactive. Moreover, the Activity entry was “Non-toxic” in the data set with Mus musculus [17]; “Non-toxic” in the data set with Mus musculus [18]; “Toxic” with Mus musculus [19]; “Non-toxic” with Mus musculus [20]; “Toxic” in the data set with Mus musculus [21]; “Non-toxic” in the data set on Mus musculus [31]. Further, the Activity came to 24 with Vibrio harveyi [23], 29 with Vibrio harveyi [24], 27 in the data set with Vibrio harveyi [25] and 19 with Vibrio harveyi [26]. In addition, the “inhibition (INH)” value in the data set with Vibrio harveyi [27] amounted to 70%; with Vibrio harveyi [28], 27%; in the data set on Vibrio harveyi [29], 75%; in the data set on Vibrio harveyi [30], 48%.

As for `Cc1cc(C)c(OCCNC(C)CO)c(C)c1` (stereo unspecified), the outcome in the data set with Rattus norvegicus [32], in the data set on Rattus norvegicus [2], in the data set on Rattus norvegicus [3], in the data set with Mus musculus [9], with Mus musculus [10] and in the data set on Mus musculus [12] was inactive. Further, the result with Mus musculus [13], in the data set on Mus musculus [14], in the data set with Mus musculus [15] and in the data set with Mus musculus [16] was inactive. In addition, the Activity entry with Rattus norvegicus [4], with Rattus norvegicus [5], in the data set on Rattus norvegicus [6], with Rattus norvegicus [7], in the data set with Rattus norvegicus [8] and in the data set with Mus musculus [17] was “Non-toxic” in each case. Besides, the Activity result in the data set on Mus musculus [18] is “Non-toxic”; with Mus musculus [19] it was “Toxic”; in the data set on Mus musculus [20], “Non-toxic”; with Mus musculus [21], “Toxic”. Besides, in the data set with Mus musculus [11], the outcome was Active.
